# How the values were obtained:
# [1] = Inhibitory activity against Hog pancreatic elastase; IA = Inactive at 1e-5M; parameters: species or system Sus scrofa
# [2] = Inhibitory activity against pancreatic elastase; IA = Inactive at 1e-5M
# Neutrophil elastase [3] = biological target: T1, Neutrophil elastase (Homo sapiens, UniProt P08246); assay: Inhibitory activity against human leukocyte elastase at 10e-7 M
# T1 sequence (P08246 whole entry): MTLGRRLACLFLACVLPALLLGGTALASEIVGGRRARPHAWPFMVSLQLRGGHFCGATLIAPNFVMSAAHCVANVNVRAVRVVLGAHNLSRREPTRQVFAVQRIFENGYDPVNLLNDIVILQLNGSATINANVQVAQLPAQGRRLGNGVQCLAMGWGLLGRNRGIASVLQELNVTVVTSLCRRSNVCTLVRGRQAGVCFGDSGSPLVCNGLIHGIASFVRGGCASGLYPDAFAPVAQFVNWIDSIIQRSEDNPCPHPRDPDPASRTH
# [4] = Inhibitory activity against Hog pancreatic elastase; IA = Inactive at 10e-6; parameters: species or system Sus scrofa
# Neutrophil elastase [5] = biological target: T1, Neutrophil elastase; assay: Binding affinity towards human leukocyte elastase at 10e-8 M
# How it was run: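 HLE activity followed as rise in absorbance at 410 nm from nitroanilide release; substrate (methoxysuccinyl)Ala-Ala-Pro-Val nitroanilide at 10⁻⁴ M. Run in 0.2 M Tris, pH 8.0, 30 °C. Inhibitors and substrate dissolved in DMSO, which made up 10% of the final medium. Enzyme titrated to give 0.12 OD unit/min per 10 mm path.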
# [6] = Inhibitory activity against pancreatic elastase; IA = Inactive at 10e-6
# [7] = biological target: T2, Neutrophil elastase (Homo sapiens) (UniProt P08246); settings: 2 uM
# T2 sequence (whole entry): T1 sequence (P08246 whole entry)
# [8] = biological target: T2, Neutrophil elastase (Homo sapiens); settings: 2 uM; remark: listed apart in the source
# [9] = biological target: T2, Neutrophil elastase (Homo sapiens); settings: 2 uM; remark: listed apart in the source
# [10] = biological target: T2, Neutrophil elastase (Homo sapiens); settings: 3 uM
# [11] = biological target: T2, Neutrophil elastase (Homo sapiens); settings: 3 uM; remark: listed apart in the source
# [12] = biological target: T2, Neutrophil elastase (Homo sapiens); settings: 3 uM; remark: listed apart in the source
# [13] = biological target: T2, Neutrophil elastase (Homo sapiens); settings: 1 uM
# [14] = biological target: T2, Neutrophil elastase (Homo sapiens); settings: 1 uM; remark: listed apart in the source
# [15] = biological target: T2, Neutrophil elastase (Homo sapiens); settings: 1 uM; remark: listed apart in the source
Compound,IC50 [1],IC50 [2],IC50 (Neutrophil elastase [3]) [µM],IC50 [4],Ki (Neutrophil elastase [5]) [µM],IC50 [6],inhibition [7] [%],inhibition [8] [%],inhibition [9] [%],inhibition [10] [%],inhibition [11] [%],inhibition [12] [%],inhibition [13] [%],inhibition [14] [%],inhibition [15] [%]
CC(C)(C)C(=O)Oc1ccc(C(=O)c2ccccc2)cc1,Not Active,Not Active,,,,,,,,,,,,,
CC(C)(C)C(=O)Oc1ccc(C(=O)c2ccc(OC(=O)C(C)(C)C)cc2)cc1,,,0.12,Not Active,0.071,Not Active,62,42,46,77,77,67,34,28,15
